Data taken from ChEMBL document CHEMBL5696442, “Discovery of type II inhibitors of TGFβ-activated kinase 1 (TAK1) and mitogen-activated protein kinase kinase kinase kinase 2 (MAP4K2)” (J Med Chem, 2015).

Assays:
[1] = biological target: Proto-oncogene tyrosine-protein kinase Src (Homo sapiens, UniProt P12931); assay: Inhibition of SRC Lys1 labeling site in human Huh-7 cell lysate at 1 uM by KiNativ Profiling analysis relative to control; type: subcellular
[2] = biological target: Mitogen-activated protein kinase 9 (Homo sapiens, UniProt P45984); assay: Inhibition of JNK2 Lys2 labeling site in human Huh-7 cell lysate at 1 uM by KiNativ Profiling analysis relative to control; type: subcellular
[3] = biological target: TRAF2 and NCK-interacting protein kinase (Homo sapiens) (UniProt Q9UKE5); assay: Inhibition of ZC2 Lys2 labeling site in human Huh-7 cell lysate at 1 uM by KiNativ Profiling analysis relative to control; type: subcellular
[4] = biological target: Protein kinase C beta type (Homo sapiens) (UniProt P05771); assay: Inhibition of PKCb Lys2 labeling site in human A-375 cells at 0.5 uM by KiNativ Profiling analysis relative to control; type: cell-based
[5] = biological target: T1, Serine/threonine-protein kinase TBK1 (Homo sapiens) (UniProt Q9UHD2); assay: Inhibition of TBK1 Lys1 labeling site in human A-375 cells at 0.5 uM by KiNativ Profiling analysis relative to control; type: cell-based
T1 sequence (whole entry): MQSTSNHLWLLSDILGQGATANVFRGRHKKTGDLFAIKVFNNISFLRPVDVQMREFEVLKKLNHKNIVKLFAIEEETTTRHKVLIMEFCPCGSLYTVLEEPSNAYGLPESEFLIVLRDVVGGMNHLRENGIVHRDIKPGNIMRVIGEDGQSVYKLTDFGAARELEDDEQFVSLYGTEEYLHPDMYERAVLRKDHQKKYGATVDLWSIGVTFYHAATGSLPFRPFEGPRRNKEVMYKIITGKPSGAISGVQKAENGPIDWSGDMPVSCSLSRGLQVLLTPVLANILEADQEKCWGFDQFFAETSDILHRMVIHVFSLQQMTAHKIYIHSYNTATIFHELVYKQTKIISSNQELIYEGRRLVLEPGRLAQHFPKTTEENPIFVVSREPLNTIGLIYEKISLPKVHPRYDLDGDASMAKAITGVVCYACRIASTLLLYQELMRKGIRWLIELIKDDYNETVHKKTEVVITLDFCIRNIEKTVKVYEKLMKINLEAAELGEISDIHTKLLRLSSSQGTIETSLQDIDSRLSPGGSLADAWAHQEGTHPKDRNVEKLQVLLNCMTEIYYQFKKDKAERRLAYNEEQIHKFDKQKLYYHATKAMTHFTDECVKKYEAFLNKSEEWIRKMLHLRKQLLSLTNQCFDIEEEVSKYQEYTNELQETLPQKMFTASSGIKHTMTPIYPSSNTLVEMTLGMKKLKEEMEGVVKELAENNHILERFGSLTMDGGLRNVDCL

[6] = biological target: Ribosomal protein S6 kinase alpha-3 (Homo sapiens) (UniProt P51812); assay: Inhibition of RSK2 domain2 Lys2 labeling site in human A-375 cells at 0.05 uM by KiNativ Profiling analysis relative to control; type: cell-based
[7] = biological target: Cyclin-dependent kinase 8 (Homo sapiens) (UniProt P49336); assay: Inhibition of CDK8 Lys2 labeling site in human A-375 cells at 5 uM by KiNativ Profiling analysis relative to control; type: cell-based
How it was run: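 Live A375 melanoma cells were treated with compound at 5 or 0.5 μM. The cells were then lysed, and the lysates were labeled with a lysine-reactive ATP or ADP-biotin acyl probe (KiNativ). Inhibition is the compound's protection of each kinase labeling-site peptide from probe labeling, relative to untreated control.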

[8] = biological target: Dual specificity mitogen-activated protein kinase kinase 1 (Homo sapiens) (UniProt Q02750); assay: Inhibition of MAP2K1 Lys2 labeling site harbouring IMHRDVKPSNILVNSR in human A-375 cells at 0.05 uM by KiNativ Profiling analysis relative to control; type: cell-based
[9] = biological target: Protein kinase C beta type (Homo sapiens) (UniProt P05771); assay: Inhibition of PKCb Lys2 labeling site in human A-375 cells at 0.05 uM by KiNativ Profiling analysis relative to control; type: cell-based
[10] = biological target: T2, Aurora kinase C (Homo sapiens) (UniProt Q9UQB9); assay: Inhibition of AurC ATP Loop labeling site in human A-375 cells at 0.5 uM by KiNativ Profiling analysis relative to control; type: cell-based
T2 sequence (whole entry): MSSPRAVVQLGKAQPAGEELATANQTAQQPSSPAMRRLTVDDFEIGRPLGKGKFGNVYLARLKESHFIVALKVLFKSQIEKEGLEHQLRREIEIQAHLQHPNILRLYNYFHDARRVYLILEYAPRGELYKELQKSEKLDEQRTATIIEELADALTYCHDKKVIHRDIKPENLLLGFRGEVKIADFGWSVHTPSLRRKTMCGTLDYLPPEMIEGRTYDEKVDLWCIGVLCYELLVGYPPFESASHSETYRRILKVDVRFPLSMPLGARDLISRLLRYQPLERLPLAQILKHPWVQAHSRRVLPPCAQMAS
How it was run: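 Live A375 melanoma cells were treated with compound at 5 or 0.5 μM, then lysed. The lysates were labeled with a lysine-reactive ATP or ADP-biotin probe. Kinase protection from probe labeling was measured by KiNativ.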

[11] = biological target: Tyrosine-protein kinase Fer (Homo sapiens, UniProt P16591); assay: Inhibition of FER Lys1 labeling site in human A-375 cells at 5 uM by KiNativ Profiling analysis relative to control; type: cell-based
[12] = biological target: Serine/threonine-protein kinase 38 (Homo sapiens) (UniProt Q15208); assay: Inhibition of NDR1 Lys2 labeling site in human A-375 cells at 0.5 uM by KiNativ Profiling analysis relative to control; type: cell-based
[13] = biological target: Serine/threonine-protein kinase mTOR (Homo sapiens) (UniProt P42345); assay: Inhibition of FRAP ATP labeling site in human A-375 cells at 5 uM by KiNativ Profiling analysis relative to control; type: cell-based
[14] = biological target: T3, DNA-PK/Ku70/Ku85 (Homo sapiens) (UniProt P78527+P12956+P13010); assay: Inhibition of DNAPK ATP labeling site harbouring KGGSWIQEINVAEK in human A-375 cells at 0.5 uM by KiNativ Profiling analysis relative to control; type: cell-based
How it was run: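 Live A375 melanoma cells were treated with compound at 0.5 or 5 μM, then lysed. Lysates were labeled with a lysine-reactive ATP or ADP-biotin probe. The read-out was protection of each kinase probe-labeling site from labeling, relative to control.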

[15] = biological target: Ribosomal protein S6 kinase alpha-1 (Homo sapiens) (UniProt Q15418); assay: Inhibition of RSK1 domain2 Lys2 labeling site in human A-375 cells at 0.5 uM by KiNativ Profiling analysis relative to control; type: cell-based
How it was run: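 Live A375 melanoma cells treated with compound at 5 or 0.5 μM, then lysed. Lysate kinases were labeled with a lysine-reactive ATP or ADP-biotin probe. Inhibition was read as protection of labeling sites from the probe.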

[16] = biological target: T3, DNA-PK/Ku70/Ku85 (Homo sapiens); assay: Inhibition of DNAPK ATP labeling site harbouring GHDEREHPFLVKGGEDLR in human A-375 cells at 5 uM by KiNativ Profiling analysis relative to control; type: cell-based
How it was run: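 A375 melanoma cells treated live with compound at 5 μM, then lysed. Lysates were labeled with a lysine-reactive ATP or ADP-biotin probe (KiNativ). Read-out is how well the compound protects each kinase labeling site from probe labeling.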

Sequence of Protein kinase C beta type (Homo sapiens) (P05771 2-671 limits assumed): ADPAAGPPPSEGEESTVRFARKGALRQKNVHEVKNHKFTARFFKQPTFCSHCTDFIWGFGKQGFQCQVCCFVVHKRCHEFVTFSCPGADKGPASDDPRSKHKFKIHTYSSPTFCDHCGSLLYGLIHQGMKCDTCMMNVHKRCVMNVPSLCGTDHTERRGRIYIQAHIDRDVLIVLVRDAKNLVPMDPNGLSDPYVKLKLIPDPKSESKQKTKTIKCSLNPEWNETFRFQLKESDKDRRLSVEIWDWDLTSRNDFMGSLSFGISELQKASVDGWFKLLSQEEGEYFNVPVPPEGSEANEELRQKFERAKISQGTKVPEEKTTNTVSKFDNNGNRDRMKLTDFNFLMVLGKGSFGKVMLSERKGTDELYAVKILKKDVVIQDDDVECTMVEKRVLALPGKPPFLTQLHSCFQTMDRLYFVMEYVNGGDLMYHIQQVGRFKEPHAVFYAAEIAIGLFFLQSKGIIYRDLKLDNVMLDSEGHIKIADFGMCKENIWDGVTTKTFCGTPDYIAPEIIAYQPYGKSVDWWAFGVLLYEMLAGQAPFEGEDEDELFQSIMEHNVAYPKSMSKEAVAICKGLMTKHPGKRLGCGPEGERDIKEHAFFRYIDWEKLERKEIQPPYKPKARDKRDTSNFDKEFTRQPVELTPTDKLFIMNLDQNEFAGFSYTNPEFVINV
Sequence of TRAF2 and NCK-interacting protein kinase (Homo sapiens) (Q9UKE5 whole entry, looked up): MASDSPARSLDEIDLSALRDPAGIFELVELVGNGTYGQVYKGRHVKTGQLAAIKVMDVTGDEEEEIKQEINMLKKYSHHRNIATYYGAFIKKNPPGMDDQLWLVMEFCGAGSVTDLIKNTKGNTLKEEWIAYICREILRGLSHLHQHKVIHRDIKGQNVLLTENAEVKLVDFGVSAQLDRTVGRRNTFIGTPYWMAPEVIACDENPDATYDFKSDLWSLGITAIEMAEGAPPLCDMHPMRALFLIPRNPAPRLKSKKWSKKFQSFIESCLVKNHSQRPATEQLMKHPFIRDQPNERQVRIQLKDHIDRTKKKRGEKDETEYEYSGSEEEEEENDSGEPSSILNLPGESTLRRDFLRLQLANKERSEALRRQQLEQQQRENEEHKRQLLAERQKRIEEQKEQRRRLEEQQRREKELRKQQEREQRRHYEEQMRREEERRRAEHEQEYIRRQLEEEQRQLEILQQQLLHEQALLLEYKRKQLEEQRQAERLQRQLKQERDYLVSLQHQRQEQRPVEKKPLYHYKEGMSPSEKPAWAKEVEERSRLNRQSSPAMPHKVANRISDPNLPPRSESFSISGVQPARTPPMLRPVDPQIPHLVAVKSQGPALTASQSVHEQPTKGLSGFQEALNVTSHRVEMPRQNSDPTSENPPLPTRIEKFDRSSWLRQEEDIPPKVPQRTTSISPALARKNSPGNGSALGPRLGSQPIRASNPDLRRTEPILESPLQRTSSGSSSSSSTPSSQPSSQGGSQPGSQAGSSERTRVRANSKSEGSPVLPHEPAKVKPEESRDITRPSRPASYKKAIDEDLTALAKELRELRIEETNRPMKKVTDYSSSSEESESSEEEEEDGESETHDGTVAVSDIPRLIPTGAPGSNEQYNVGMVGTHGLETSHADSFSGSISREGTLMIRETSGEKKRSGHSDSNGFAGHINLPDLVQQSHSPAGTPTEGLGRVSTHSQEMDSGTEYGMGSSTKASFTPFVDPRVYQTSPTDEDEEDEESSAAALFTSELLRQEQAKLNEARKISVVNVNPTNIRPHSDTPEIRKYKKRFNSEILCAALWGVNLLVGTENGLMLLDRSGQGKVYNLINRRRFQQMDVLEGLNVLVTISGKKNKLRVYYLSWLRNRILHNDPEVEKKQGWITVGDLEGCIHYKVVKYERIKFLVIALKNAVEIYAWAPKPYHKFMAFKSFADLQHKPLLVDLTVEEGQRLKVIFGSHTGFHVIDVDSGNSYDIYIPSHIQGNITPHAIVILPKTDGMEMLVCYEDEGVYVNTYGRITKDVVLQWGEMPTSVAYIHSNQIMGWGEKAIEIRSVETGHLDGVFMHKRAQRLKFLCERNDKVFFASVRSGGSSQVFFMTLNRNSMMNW
Sequence of Proto-oncogene tyrosine-protein kinase Src (P12931 2-536 limits assumed): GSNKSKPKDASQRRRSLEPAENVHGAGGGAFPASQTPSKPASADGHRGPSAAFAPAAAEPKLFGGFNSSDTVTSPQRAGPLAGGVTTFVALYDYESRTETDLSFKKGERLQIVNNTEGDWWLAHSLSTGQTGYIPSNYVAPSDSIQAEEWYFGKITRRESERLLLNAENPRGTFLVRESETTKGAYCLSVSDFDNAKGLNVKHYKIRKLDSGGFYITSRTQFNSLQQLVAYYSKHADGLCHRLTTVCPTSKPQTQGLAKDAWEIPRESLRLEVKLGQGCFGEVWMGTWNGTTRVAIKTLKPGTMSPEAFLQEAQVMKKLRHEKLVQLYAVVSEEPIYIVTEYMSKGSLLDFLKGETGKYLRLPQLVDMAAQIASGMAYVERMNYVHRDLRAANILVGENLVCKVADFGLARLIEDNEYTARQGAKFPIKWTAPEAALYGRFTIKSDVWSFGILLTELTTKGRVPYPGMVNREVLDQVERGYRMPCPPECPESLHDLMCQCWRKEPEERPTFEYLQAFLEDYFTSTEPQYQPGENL
Sequence of Ribosomal protein S6 kinase alpha-1 (Homo sapiens) (Q15418 whole entry, the tested form may be a part): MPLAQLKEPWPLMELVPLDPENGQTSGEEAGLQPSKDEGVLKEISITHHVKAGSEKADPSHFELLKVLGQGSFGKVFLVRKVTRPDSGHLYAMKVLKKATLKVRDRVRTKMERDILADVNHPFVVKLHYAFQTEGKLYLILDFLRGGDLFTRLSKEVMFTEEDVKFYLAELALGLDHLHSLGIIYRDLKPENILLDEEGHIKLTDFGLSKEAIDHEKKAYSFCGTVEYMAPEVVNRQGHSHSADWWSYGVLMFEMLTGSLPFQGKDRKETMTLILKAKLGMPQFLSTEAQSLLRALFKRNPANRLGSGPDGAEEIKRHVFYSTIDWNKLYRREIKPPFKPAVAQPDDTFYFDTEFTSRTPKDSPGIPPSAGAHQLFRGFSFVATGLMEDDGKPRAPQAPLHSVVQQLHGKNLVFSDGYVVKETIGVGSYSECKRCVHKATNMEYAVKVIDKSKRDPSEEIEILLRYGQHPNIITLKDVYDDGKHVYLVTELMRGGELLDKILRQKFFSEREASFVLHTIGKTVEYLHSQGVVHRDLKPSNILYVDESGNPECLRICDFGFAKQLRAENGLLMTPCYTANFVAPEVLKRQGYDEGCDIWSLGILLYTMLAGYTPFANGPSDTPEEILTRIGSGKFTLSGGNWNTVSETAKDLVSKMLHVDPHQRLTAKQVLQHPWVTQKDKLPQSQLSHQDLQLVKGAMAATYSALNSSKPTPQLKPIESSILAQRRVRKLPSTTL
Sequence of Mitogen-activated protein kinase 9 (P45984 whole entry, looked up): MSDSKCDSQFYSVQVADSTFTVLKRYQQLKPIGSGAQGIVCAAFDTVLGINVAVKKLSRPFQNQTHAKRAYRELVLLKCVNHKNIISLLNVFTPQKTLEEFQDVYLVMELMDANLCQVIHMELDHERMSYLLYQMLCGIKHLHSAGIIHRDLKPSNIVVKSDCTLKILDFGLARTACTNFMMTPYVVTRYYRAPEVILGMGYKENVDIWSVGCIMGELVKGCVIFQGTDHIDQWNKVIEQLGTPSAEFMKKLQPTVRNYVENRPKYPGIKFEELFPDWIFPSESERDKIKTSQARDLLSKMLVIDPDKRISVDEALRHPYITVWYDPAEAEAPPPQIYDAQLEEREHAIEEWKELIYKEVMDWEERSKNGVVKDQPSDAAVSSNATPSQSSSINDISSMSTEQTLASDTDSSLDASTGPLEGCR
Sequence of Serine/threonine-protein kinase 38 (Homo sapiens) (Q15208 2-465 limits assumed): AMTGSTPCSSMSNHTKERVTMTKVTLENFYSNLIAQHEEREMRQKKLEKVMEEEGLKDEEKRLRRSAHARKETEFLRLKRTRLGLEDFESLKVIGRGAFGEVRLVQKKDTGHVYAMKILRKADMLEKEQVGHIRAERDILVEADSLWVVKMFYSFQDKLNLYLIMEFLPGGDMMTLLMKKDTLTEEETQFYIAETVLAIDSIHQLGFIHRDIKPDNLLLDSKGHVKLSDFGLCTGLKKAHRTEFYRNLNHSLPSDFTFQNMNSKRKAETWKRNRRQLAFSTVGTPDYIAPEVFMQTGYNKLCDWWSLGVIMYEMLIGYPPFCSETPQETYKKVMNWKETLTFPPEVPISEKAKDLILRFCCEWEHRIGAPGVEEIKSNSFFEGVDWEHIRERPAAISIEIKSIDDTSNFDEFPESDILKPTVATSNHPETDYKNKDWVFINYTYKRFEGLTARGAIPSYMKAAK
Sequence of Ribosomal protein S6 kinase alpha-3 (Homo sapiens) (P51812 whole entry, the tested form may be a part): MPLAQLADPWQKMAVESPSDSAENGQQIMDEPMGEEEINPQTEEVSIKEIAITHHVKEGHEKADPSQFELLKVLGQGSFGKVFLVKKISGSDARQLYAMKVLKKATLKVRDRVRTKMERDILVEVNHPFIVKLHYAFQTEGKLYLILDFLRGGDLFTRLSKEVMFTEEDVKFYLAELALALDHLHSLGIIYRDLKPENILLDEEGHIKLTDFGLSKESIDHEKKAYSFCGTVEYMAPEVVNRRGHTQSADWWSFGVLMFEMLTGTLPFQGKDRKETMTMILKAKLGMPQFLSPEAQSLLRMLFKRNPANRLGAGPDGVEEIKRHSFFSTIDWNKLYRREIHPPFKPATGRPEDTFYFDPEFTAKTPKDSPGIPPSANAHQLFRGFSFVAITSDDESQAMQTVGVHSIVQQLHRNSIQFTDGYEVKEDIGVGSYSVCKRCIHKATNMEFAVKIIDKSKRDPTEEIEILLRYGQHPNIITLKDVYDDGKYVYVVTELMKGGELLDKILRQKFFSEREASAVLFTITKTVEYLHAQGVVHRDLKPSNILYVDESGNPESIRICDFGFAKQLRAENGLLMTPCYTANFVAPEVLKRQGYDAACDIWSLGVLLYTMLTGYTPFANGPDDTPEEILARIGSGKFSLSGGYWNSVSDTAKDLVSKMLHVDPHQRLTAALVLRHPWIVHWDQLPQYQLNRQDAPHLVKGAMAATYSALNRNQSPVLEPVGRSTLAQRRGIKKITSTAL

## CNc1cc(Oc2cc(C(=O)Nc3cc(-n4cnc(C)c4)cc(C(F)(F)F)c3)ccc2C)ncn1
[1]
  inhibition: -2.8%
[2]
  inhibition: 18.4%
[3]
  inhibition: 24.1%

## CNc1cc(Oc2cc(C(=O)Nc3cc(N4CCN(C)CC4)cc(C(F)(F)F)c3)ccc2C)ncn1
[1]
  inhibition: 18.1%
[2]
  inhibition: 7%
[3]
  inhibition: 2.7%

## CCN1CCN(Cc2ccc(NC(=O)c3ccc(C)c(Oc4ccnc5[nH]ccc45)c3)cc2C(F)(F)F)CC1
[4]
  inhibition: 65%
[5]
  inhibition: 17.1%
[6]
  inhibition: 2.2%
[7]
  inhibition: 18%
[8]
  inhibition: 14.9%
[9]
  inhibition: 45.3%
[10]
  inhibition: 31.2%
[11]
  inhibition: 98.1%
[12]
  inhibition: 33.9%
[13]
  inhibition: -0.1%
[14]
  inhibition: 34%
[15]
  inhibition: 3%
[16]
  inhibition: 17.1%

## CCN1CCN(Cc2ccc(NC(=O)c3ccc(C)c(/C=C/c4cnc5[nH]ccc5c4OC)c3)cc2C(F)(F)F)CC1
[4]
  inhibition: 48.2%
[5]
  inhibition: 28.7%
[6]
  inhibition: 0.3%
[7]
  inhibition: 16.9%
[8]
  inhibition: 32.5%
[9]
  inhibition: 58%
[10]
  inhibition: 30.2%
[11]
  inhibition: 80.3%
[12]
  inhibition: 30.6%
[13]
  inhibition: -9.4%
[14]
  inhibition: 17.8%
[15]
  inhibition: 1.6%
[16]
  inhibition: 13.8%
